This note sets out measurements from ChEMBL document CHEMBL6134787, “Fexinidazole optimization: enhancing anti-leishmanial profile, metabolic stability and hERG safety” (RSC Med Chem, 2024).

A value given as a limit tells only on which side of the number the result lay.

T1 sequence (Q12809 whole entry): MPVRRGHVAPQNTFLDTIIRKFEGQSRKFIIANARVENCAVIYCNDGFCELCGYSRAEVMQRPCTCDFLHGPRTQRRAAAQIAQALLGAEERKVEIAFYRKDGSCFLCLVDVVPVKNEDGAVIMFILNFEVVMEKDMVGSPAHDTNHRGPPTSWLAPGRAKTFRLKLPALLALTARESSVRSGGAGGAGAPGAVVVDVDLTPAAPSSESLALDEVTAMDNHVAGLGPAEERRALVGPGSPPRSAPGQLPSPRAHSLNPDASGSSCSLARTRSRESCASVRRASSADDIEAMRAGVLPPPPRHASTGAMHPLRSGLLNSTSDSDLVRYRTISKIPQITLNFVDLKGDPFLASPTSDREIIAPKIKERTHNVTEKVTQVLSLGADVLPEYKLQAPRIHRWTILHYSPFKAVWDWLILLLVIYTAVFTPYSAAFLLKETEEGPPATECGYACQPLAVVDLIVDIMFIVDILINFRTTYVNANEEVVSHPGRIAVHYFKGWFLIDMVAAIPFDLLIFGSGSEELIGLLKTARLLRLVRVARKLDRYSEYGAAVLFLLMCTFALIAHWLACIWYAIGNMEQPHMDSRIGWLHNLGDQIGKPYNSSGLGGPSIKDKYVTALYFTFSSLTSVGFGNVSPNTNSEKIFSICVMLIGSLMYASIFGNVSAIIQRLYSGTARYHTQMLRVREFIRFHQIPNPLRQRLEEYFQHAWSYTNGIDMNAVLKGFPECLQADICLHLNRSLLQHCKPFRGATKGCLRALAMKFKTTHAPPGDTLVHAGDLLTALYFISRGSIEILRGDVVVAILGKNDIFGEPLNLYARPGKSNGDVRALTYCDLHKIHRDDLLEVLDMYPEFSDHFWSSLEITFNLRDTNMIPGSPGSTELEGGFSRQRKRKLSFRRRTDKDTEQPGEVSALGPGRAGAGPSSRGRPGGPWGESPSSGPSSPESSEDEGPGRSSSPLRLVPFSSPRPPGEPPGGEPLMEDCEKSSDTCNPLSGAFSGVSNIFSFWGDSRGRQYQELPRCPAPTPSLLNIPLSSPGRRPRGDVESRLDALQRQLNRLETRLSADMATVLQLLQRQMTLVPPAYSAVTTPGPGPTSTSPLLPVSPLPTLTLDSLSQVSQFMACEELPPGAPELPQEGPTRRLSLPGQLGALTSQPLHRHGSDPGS

One series deals with Leishmania braziliensis. The series can be described thus: Antileishmanial activity against wild type Leishmania braziliensis UA847 promastigotes […] assessed as inhibition of parasite growth incubated for 72 hrs by automatic microtiter plate reader analysis. The class given is functional, organism-based.
Settings: not given
The essentials: (§1)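 Promastigotes were grown in Schneider's medium (4 mM glutamine, gentamicin, 10% heat-inactivated FBS, pH 6.9, 27 °C). Cells were seeded at 1.5 × 10^5/well and exposed to a concentration series for 72 h at 27 °C.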
As usually defined, the IC50 is the midpoint of a concentration-inhibition curve. `Cn1c([N+](=O)[O-])cnc1COc1ccc(S(C)(=N)=O)cc1` (centres undefined): the IC50 came out at 9.6 µM.

With `CSc1ccc(NC(=O)c2ncc([N+](=O)[O-])[nH]2)cc1`, the IC50 was more than 20 µM.

The test system of the next series is Leishmania donovani. The series can be described thus: Antileishmanial activity against wild type Leishmania donovani HU3 promastigotes […] assessed as inhibition of parasite growth incubated for 72 hrs by automatic microtiter plate reader analysis. The class given is functional, organism-based.
Settings: not given
Take `Cn1c([N+](=O)[O-])cnc1COc1ccc(S(C)(=N)=O)cc1` (centres undefined): the IC50 turned out to be 12.2 µM.

As for `CSc1ccc(NC(=O)c2ncc([N+](=O)[O-])[nH]2)cc1`, the IC50 was more than 20 µM.

The next series has as its target T1, Voltage-gated inwardly rectifying potassium channel KCNH2 (Homo sapiens, UniProt Q12809). As to the kind of experiment: Inhibition of human ERG stably overexpressed in HEK293 cells assessed as remaining activity at 6 uM incubated for 30 mins by FLIPR assay. The class given is toxicity, cell-based. The conditions noted are these: hek293, 0.5 h, 6 µM. The essentials:
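HEK-293 cells stably expressing hERG, seeded at 60 000/well and grown 24 h. Compounds were added in DMSO (final 0.5%) and incubated 30 min in the dark. After 20 s baseline, Tl+ stimulus (3 mM) was added and fluorescence (ex 485/em 535 nm) recorded for 2.5 min.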
Take `Cn1c([N+](=O)[O-])cnc1COc1ccc(S(C)(=N)=O)cc1` (centres undefined): the “inhibition (INH)” value is “Not_active”.

In the case of `CSc1ccc(NC(=O)c2ncc([N+](=O)[O-])[nH]2)cc1`, the “inhibition (INH)” value is given as “Not_active”.

The next series deals with Leishmania amazonensis. As to the kind of experiment: Antileishmanial activity against wild type Leishmania amazonensis LV78 promastigotes […] assessed as inhibition of parasite growth incubated for 72 hrs by automatic microtiter plate reader analysis. The class given is functional, organism-based.
Settings: not given
Summed up: as §1
Regarding `Cn1c([N+](=O)[O-])cnc1COc1ccc(S(C)(=N)=O)cc1` (centres undefined), the IC50 was 14.6 µM.

With `CSc1ccc(NC(=O)c2ncc([N+](=O)[O-])[nH]2)cc1`, the IC50 was more than 20 µM.

The target of the next series is T1, Voltage-gated inwardly rectifying potassium channel KCNH2. As to the kind of experiment: Inhibition of human ERG stably overexpressed in HEK293 cells incubated for 30 mins by FLIPR assay. The class given is toxicity, cell-based. The conditions noted are these: human, hek293, 0.5 h; time 30 min.
As usually defined, the IC25 is the concentration needed for an effect of 25%. Low readings indicate an effect from little substance, high ones a need for much substance. `Cn1c([N+](=O)[O-])cnc1COc1ccc(S(C)(=N)=O)cc1` (centres undefined): the IC25 is more than 100 µM.

On to `CSc1ccc(NC(=O)c2ncc([N+](=O)[O-])[nH]2)cc1`, for which the IC25 is more than 12.5 µM.

System in another series: not listed separately
As to the kind of experiment: Hepatotoxicity against mouse TAMH cells assessed as cell viability at 7.8 to 125 uM incubated for 24 to 48 hrs by MTT assay. The class given is toxicity, cell-based. Particulars: dose lower 7.8 µM, time lower 24 hrs, dose upper 125 µM, time upper 48 hrs, read-out: Activity. Summed up: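 TAMH mouse liver cells in FCS-free DMEM/F12 with 5% PANEXIN NTA, 10 mM nicotinamide and gentamicin. Seeded at 20 000/well and attached 24 h at 37 °C, 5% CO2. DMSO-diluted compounds were applied for 24 or 48 h. MTT was added for 4 h, formazan dissolved in DMSO and A570 read. Viability was background-corrected and expressed relative to DMSO controls; mean ± SD, ≥3 experiments.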
For orientation: Formazan colour is commonly taken as a measure of viable cells.
For `Cn1c([N+](=O)[O-])cnc1COc1ccc(S(C)(=N)=O)cc1` (centres undefined), the viability at up to 125 µM is more than 50%.

Take `CSc1ccc(NC(=O)c2ncc([N+](=O)[O-])[nH]2)cc1`: the viability at up to 125 µM was 56%.

Another series has as its system Leishmania donovani. The series can be described thus: Antileishmanial activity against miltefosine resistant Leishmania donovani HU3MILR40 promastigotes […] assessed as inhibition of parasite growth incubated for 72 hrs by automatic microtiter plate reader analysis.
Settings: not given
In kind it is functional, organism-based. The essentials:
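Promastigote (free parasite) assay: Schneider's Drosophila medium with 4 mM glutamine, 25 μg mL−1 gentamicin, 10% heat-inactivated FBS, pH 6.9, 27 °C. 1.5 × 10^5 promastigotes per well exposed to a concentration series for 72 h at 27 °C.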
As to `Cn1c([N+](=O)[O-])cnc1COc1ccc(S(C)(=N)=O)cc1` (centres undefined), the IC50 is 12.3 µM.

For `CSc1ccc(NC(=O)c2ncc([N+](=O)[O-])[nH]2)cc1`, the IC50 was more than 13.9 µM.

System in a further series: not listed separately
The series can be described thus: Cytotoxicity against mouse L929 cells assessed as inhibition of cell growth incubated for 72 hrs by MTS assay. In kind it is toxicity, cell-based.
Settings: not given
Summed up:
(§2)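 Cells in DMEM + 10% heat-inactivated FBS with penicillin/streptomycin at 37 °C, 5% CO2. They were seeded at 1 × 10^4/well and incubated with a concentration series for 72 h at 37 °C. Viability was read by MTS/PMS assay at 490 nm and IC50 derived.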
Regarding `Cn1c([N+](=O)[O-])cnc1COc1ccc(S(C)(=N)=O)cc1` (centres undefined), the concentration for half-maximal inhibition (IC50) at 72 h is more than 100 µM.

Turning to `CSc1ccc(NC(=O)c2ncc([N+](=O)[O-])[nH]2)cc1`, the IC50 at 72 h turned out to be 84.7 µM.

System in another series: not listed separately
As to the kind of experiment: Metabolic stability in rat liver S9 fraction assessed as compound remaining at 20 uM measured after 32 mins in presence of NADP and GSH by HPLC analysis. In kind it is ADME, subcellular. Particulars: read-out: Stability. Summed up: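 Rat liver S9 (final 4 mg/mL) in 50 mM phosphate pH 7.4 with NADPH-regenerating system (0.3 mM NADP+, 5.3 mM glucose-6-phosphate, G6PDH), 10 mM MgCl2 and 5 mM EDTA. Pre-warmed 10 min at 37 °C, then 20 μM compound and 5.5 μM GSH added. Samples taken at 0, 16 and 32 min were quenched in ice-cold acetonitrile. HPLC (254/280 nm) peak area was expressed relative to 0 min.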
For `Cn1c([N+](=O)[O-])cnc1COc1ccc(S(C)(=N)=O)cc1` (centres undefined), the remaining at 32 min, 20 µM was determined as 100%.

For `CSc1ccc(NC(=O)c2ncc([N+](=O)[O-])[nH]2)cc1`, the remaining at 32 min, 20 µM was 68.2%.

Another series relates to RAW264.7. The series can be described thus: Cytotoxicity against mouse RAW264.7 cells assessed as inhibition of cell growth incubated for 72 hrs by MTS assay. In kind it is functional, cell-based. The conditions noted are these: RAW264.7, 72 h. The essentials: as §2
Turning to `Cn1c([N+](=O)[O-])cnc1COc1ccc(S(C)(=N)=O)cc1` (centres undefined), the half-maximal inhibitory concentration (IC50) was more than 100 µM.

`CSc1ccc(NC(=O)c2ncc([N+](=O)[O-])[nH]2)cc1`: the IC50 is more than 68.7 µM.

For another series, the system named is Leishmania major. As to the kind of experiment: Antileishmanial activity against wild type Leishmania major FV1 promastigotes […] assessed as inhibition of parasite growth incubated for 72 hrs by automatic microtiter plate reader analysis. In kind it is functional, organism-based.
Settings: not given
Summed up:
as §1
On to `Cn1c([N+](=O)[O-])cnc1COc1ccc(S(C)(=N)=O)cc1` (centres undefined), for which the IC50 is 2.7 µM.

Consider `CSc1ccc(NC(=O)c2ncc([N+](=O)[O-])[nH]2)cc1`, for which the IC50 is more than 20 µM.

System in a further series: not listed separately
As to the kind of experiment: Metabolic stability in rat liver microsome assessed as compound remaining at 20 uM measured after 32 mins in presence of NADP and GSH by HPLC analysis. In kind it is ADME. The conditions noted are these: liver microsomes, read-out: Stability. Summed up:
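Rat liver microsomes (final 2 mg/mL) in 50 mM phosphate pH 7.4 with 0.3 mM NADP+, 5.3 mM glucose-6-phosphate, G6PDH, 10 mM MgCl2 and 5 mM EDTA. 20 μM compound added at 37 °C. Aliquots at 0, 16 and 32 min were quenched in ice-cold acetonitrile and centrifuged. HPLC peak area at 254/280 nm was expressed relative to 0 min.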
On the technique in general: Liver microsomes are vesicles of endoplasmic reticulum, rich in cytochrome P450 enzymes.
For `Cn1c([N+](=O)[O-])cnc1COc1ccc(S(C)(=N)=O)cc1` (centres undefined), the remaining at 32 min, 20 µM was determined as 100%.

Regarding `CSc1ccc(NC(=O)c2ncc([N+](=O)[O-])[nH]2)cc1`, the remaining at 32 min, 20 µM was 18.4%.
